SIRT5 inh: blocks human SIRT5 desuccinylation of peptide; Purified SirT5, succinyl-peptide AMC, trypsin-coupled fluorescence; inhibition, % at 15 µM; 330,000 tested, 1.1% active; AID 652115; in the data active = inhibition above about 15%
miR-122 sensor: blocks miR-122 activity in Huh7 sensor cells | Huh7 miR-122 Renilla luciferase sensor, 48 h; neutral wells = 0, positive control = 100 | activation (reporter increase), % at 12.5 µM | 340,000 tested, 0.3% active | AID 602342;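 active = mean replicate activation score at least 90 and every replicate individually at or above 90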;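 note: higher luciferase means less miR-122 activity so hits act as miR-122 inhibitors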
S100A4 inh HTS: inhibitors of human S100A4 binding to myosin IIA peptide | P26447 | S100A4/TAMRA-MyoIIA peptide fluorescence polarization | inhibition, % at 10.7 µM | 360,000 tested, 0.14% active;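 active = mean inhibition of at least 70% across replicates, with every replicate also reaching that level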
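Assay system: human S100A4 monomer with TAMRA-labelled myosin IIA peptide / Buffer or medium: Calcium-containing HEPES buffer, pH 7.2 / Reagent: TAMRA-labelled myosin IIA heavy-chain peptide probe, 5 nM / Compound: one dose per compound / Timing: polarization read 5 min after assay mix addition, stable 5–60 min / Benchmarks: neutral control DMSO, positive control TFP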
FGF22 binding: binders of recombinant human FGF22 by thermal shift; Q9HCT0; SYPRO orange fluorescence; percent of sucrose octasulfate shift, DMSO zero; activity (Tm shift, normalised), % at 9.99 µM; 340,000 tested, 1.5% active; AID 651658;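 active = mean Tm shift, scaled 0 neutral to 100 positive control, at about 1.3% or above, every replicate too, limit read from the data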
E-sel inducer: E-selectin induction on HUVECs; P16581; HUVEC E-selectin immunofluorescence imaging; normalized: neutral wells 0, TNF-alpha wells 100; 260,000 tested, 0.37% active; activation, % at 7.58 µM;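 active = mean E-selectin-positive cell signal at least 10% of the positive control, reached in at least 60% of replicates, without over 20% cell loss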
Target sequence (P16581 whole entry, looked up): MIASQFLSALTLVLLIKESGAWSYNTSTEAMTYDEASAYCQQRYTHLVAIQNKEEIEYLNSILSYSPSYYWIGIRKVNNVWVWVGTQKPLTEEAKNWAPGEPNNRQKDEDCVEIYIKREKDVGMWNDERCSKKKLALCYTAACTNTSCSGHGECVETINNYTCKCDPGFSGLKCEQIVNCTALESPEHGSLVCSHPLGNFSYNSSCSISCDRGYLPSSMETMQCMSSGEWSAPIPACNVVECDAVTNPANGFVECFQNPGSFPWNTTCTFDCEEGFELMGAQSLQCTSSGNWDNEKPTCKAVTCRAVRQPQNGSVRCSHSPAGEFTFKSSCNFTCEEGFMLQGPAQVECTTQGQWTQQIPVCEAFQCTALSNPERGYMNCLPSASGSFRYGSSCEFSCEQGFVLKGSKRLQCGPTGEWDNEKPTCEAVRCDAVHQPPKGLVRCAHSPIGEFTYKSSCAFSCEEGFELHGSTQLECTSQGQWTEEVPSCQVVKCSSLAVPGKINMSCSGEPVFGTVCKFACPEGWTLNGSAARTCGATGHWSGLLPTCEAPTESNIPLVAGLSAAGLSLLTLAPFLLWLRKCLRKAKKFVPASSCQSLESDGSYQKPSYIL
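Assay system: HUVEC, human umbilical vein endothelial cells / Amount: 3,000 HUVEC/well / Controls: TNF-alpha positive control, DMSO neutral control / Compound dosing: single concentration / Medium: EGM-2 over gelatin coat / Evaluation: percent E-selectin-positive cells / Signal: immunofluorescence imaging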
* marks the source's active call; other numbers are inactive results; / = no result shown; [ ] = dose if it differs, or a comment. Compounds with a hit are over-represented: about 2.5% of the library has one in this group of screens.

SMILES	SIRT5 inh	miR-122 sensor	S100A4 inh HTS	FGF22 binding	E-sel inducer
CCCNC(=O)N(C)C[C@@H]1Oc2cc(C#CC(C)(C)O)ccc2S(=O)(=O)N([C@H](C)CO)C[C@@H]1C	-5.3	10.9[16.7 µM]	-3.8	0.2	-0.7
Cc1ccccc1NS(=O)(=O)c1cc(C(=O)N2CCc3ccccc3C2)ccc1C	/	177.0*	/	/	/
O=[N+]([O-])c1ccccc1Oc1ccc(C(F)(F)F)cn1	-4.4	/	5.8	0.1	/
CO[C@@H]1CN(C)C(=O)c2cc(NC(=O)NC(C)C)ccc2OC[C@H](C)N(Cc2ccccn2)C[C@@H]1C	-1.4	/	6.1	0.0	0.0
O=S(=O)(NCc1ccccc1)c1ccc2ccccc2c1	1.4	/	4.1	0.0	0.3
C[C@@H]1CCCCO[C@H](CN(C)C(=O)Cc2ccccc2)[C@H](C)CN([C@@H](C)CO)C(=O)c2cc(NS(C)(=O)=O)ccc2O1	/	-4.6[16.7 µM]	/	/	0.3
CCN1[C@@H]2c3ccc(-c4ccncc4)c(=O)n3C[C@H]1[C@H](CO)[C@H]2C(=O)NCc1ccccc1	-1.7	12.9[16.7 µM]	18.9	-0.2	0.7
COc1ccc(S(=O)(=O)N(C)C[C@H]2OCCCC[C@H](C)Oc3ccc(NS(=O)(=O)c4ccc(Cl)cc4)cc3C(=O)N([C@@H](C)CO)C[C@H]2C)cc1	17.3*	/	-5.6	/	0.0
CC(c1ccon1)N(C)C(=O)CCc1nnc(C2(c3ccc(Cl)cc3)CCC2)o1 (centres undefined)	-3.4	/	1.3	43.3*	5.3
COc1ccc2c3c(n(C)c2c1)[C@H](CO)N(C(=O)c1ccccc1)CC31CN(Cc2ccccc2OC)C1	/	/	/	0.0	-0.8
Cc1ccc(SCCC(=O)NC2CC2)cc1	16.0*	-5.4	-1.4	0.2	-0.1
O=C(NC(=S)NCc1ccc2c(c1)OCO2)c1ccccc1	-9.5	111.2*	-4.3	0.0	/
CC(C)NC(=O)N[C@@H]1C=C[C@H](CC(=O)NCc2ccc(Oc3ccccc3)cc2)O[C@H]1CO	-4.0	/	-3.0	0.1	0.7
COc1ccc(-c2[nH]ncc2CN(C)CC2CCCCO2)cc1F (centres undefined)	-6.4	/	7.7	43.0*	0.2
CC(C)NC(=O)Nc1ccc2c(c1)CC(=O)N([C@H](C)CO)C[C@H](C)[C@H](CN(C)Cc1ccc(C(=O)Nc3ccccc3N)cc1)O2	-5.0	113.6*[16.7 µM]	4.5	0.5	3.8
CCc1cc(C(=O)Nc2nc(-c3ccccn3)cs2)sc1C	1.4	/	-0.1	-0.2	29.4*
Nc1c(C(=O)NCCc2ccccc2)nnn1Cc1ccc(Cl)cc1	/	3.7	/	/	/
C[C@H]1CN([C@@H](C)CO)C(=O)c2cc(C#CC(C)(C)O)cnc2O[C@H]1CN(C)C(=O)C1CCCCC1	/	-1.6[16.7 µM]	/	/	0.0
O=C(N/N=C/c1ccc[nH]1)c1ccccc1OCc1ccccc1Cl	-1.1	/	-4.0	43.2*	0.0
O=C(O)c1cc(N/N=C/c2ccc(N3CCOCC3)s2)ccc1Cl	36.2*	-14.3	-6.8	-0.1	/
CC(OC(=O)c1oc2ccccc2c1CSC1CCCCC1)C(=O)NC(N)=O (centres undefined)	/	1.2	/	/	1.2
C[C@@H]1CN([C@H](C)CO)C(=O)CCCn2nncc2CO[C@@H]1CN(C)C(=O)CCCN(C)C	-3.3	-2.7[16.7 µM]	-3.4	0.1	0.2
COc1ccc(S(=O)(=O)Nc2ccc3c(c2)C(=O)N([C@H](C)CO)C[C@H](C)[C@H](CN(C)S(=O)(=O)c2ccc(Cl)cc2)OCCCC[C@@H](C)O3)cc1	9.5	4.0[16.7 µM]	-10.2	-0.1	-0.1
C[C@@H]1CN([C@@H](C)CO)C(=O)c2cccc(NS(C)(=O)=O)c2O[C@H]1CN(C)Cc1ccncc1	4.2	2.0[16.7 µM]	4.0	-0.3	-1.3
CN1C(=O)c2cc(NC(=O)C3CCC3)ccc2OC[C@H]2O[C@H](CC(=O)NCC3CCCCC3)CC[C@H]21	-7.9	/	3.1	-0.2	0.1
Cc1cccc(NC(=O)NC(C)C(c2ccccc2)N2CCN(C)CC2)c1 (centres undefined)	1.2	/	-3.5	43.2*	/
COC(=O)Cc1csc(NC(=O)CSc2nnc3ccccn23)n1	-2.2	/	-4.6	44.1*	/
CC1=NNC(=O)C1CCC(=O)N/N=C(/C)c1ccc([N+](=O)[O-])cc1 (centres undefined)	0.0	19.3	-48.9	43.0*	-0.1
